In brackets after ≈: the same amount, converted by molar mass.
Key:
OVCAR-5 = assay: Growth inhibition of human OVCAR5 cells after 48 hrs by sulforhodamine B assay; type: functional; conditions: OVCAR-5, 48 h
In short: (§1)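 NCI 60 human cancer cell line screen run at the National Cancer Institute. Cells had 48 h continuous exposure, and proliferation was read by sulforhodamine B staining. GI50 (50% growth inhibition) was taken from dose–response curves.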

OVCAR-4 = assay: Growth inhibition of human OVCAR4 cells after 48 hrs by sulforhodamine B assay; type: functional; conditions: OVCAR-4, 48 h; in short: as §1
Mus musculus [1] = assay: Toxicity in DBA2 mouse assessed as change in color, weight and size in liver at 75 mg/kg, ip QD administered on alternate days for 17 days measured on day 23 relative to control; type: organism-based; set-up: dose 75 mg/kg, route intraperitoneal; conditions: in vivo, 408 h
In short: (§2)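 Healthy female DBA2 mice, 5–7 weeks old, five per group, received 75 mg/kg ip on days 1, 5, 9, 13 and 17. Vehicle was PET (PEG400/ethanol/Tween 80, 6:3:1), 5% glucose and DMSO, with final ethanol 15% and DMSO 10%. Controls received 100 µL vehicle. Body weight was measured every other day. At sacrifice on day 23, blood counts (hematocrit, WBC, granulocytes, platelets) and liver, kidney and spleen appearance and weight were assessed.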

T47D = assay: Growth inhibition of human T47D cells after 48 hrs by sulforhodamine B assay; type: functional
In short: (§3)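 Tested in the NCI 60 human cancer cell line panel. Cells were exposed continuously for 48 h and proliferation was read by sulforhodamine B staining. GI50 (concentration for 50% growth inhibition), TGI (total growth inhibition) and LC50 were taken from dose–response curves.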

[2] = Ratio of EC50 for microtubule depolymerization in […] cells to IC50 for human MDA-MB-435 cells
COLO 205 = assay: Growth inhibition of human COLO205 cells after 48 hrs by sulforhodamine B assay; type: functional; conditions: COLO 205, 48 h; in short: as §1
SF-539 = assay: Growth inhibition of human SF539 cells after 48 hrs by sulforhodamine B assay; type: functional; conditions: SF-539, 48 h; in short: as §1
HT-29 = assay: Growth inhibition of human HT-29 cells after 48 hrs by sulforhodamine B assay; type: functional; conditions: HT-29, 48 h; in short: as §1
786-0 = assay: Growth inhibition of human 786-0 cells after 48 hrs by sulforhodamine B assay; type: functional; conditions: 786-0, 48 h; in short: as §1
SK-MEL-28 = assay: Growth inhibition of human SK-MEL-28 cells after 48 hrs by sulforhodamine B assay; type: functional; conditions: SK-MEL-28, 48 h; in short: as §1
MDA-MB-435 = assay: Growth inhibition of human MDA-MB-435 cells after 48 hrs by sulforhodamine B assay; type: functional; conditions: MDA-MB-435, 48 h; in short: as §1
Mus musculus [3] = assay: Toxicity in DBA2 mouse assessed as change in color, weight and size in spleen at 75 mg/kg, ip QD administered on alternate days for 17 days measured on day 23 relative to control; type: organism-based; set-up: dose 75 mg/kg, route intraperitoneal; conditions: in vivo, 408 h; in short: as §2
TK-10 = assay: Growth inhibition of human TK10 cells after 48 hrs by sulforhodamine B assay; type: functional; conditions: TK-10, 48 h; in short: as §3
M14 = assay: Growth inhibition of human M14 cells after 48 hrs by sulforhodamine B assay; type: functional; conditions: M14, 48 h; in short: as §1
IGROV-1 = assay: Growth inhibition of human IGROV1 cells after 48 hrs by sulforhodamine B assay; type: functional; conditions: IGROV-1, 48 h; in short: as §1
[4] = Solubility of the compound in water by multiscreen solubility; type: physicochemical
In short: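 Aqueous solubility was measured with a modified Multiscreen Solubility filter-plate protocol. The assay ceiling is 500 µM, and two independent experiments were run.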

HOP-62 = assay: Growth inhibition of human HOP62 cells after 48 hrs by sulforhodamine B assay; type: functional; conditions: HOP-62, 48 h; in short: as §1
A549 = assay: Growth inhibition of human A549 cells after 48 hrs by sulforhodamine B assay; type: functional; conditions: A549, 48 h; in short: as §1
SF-295 = assay: Growth inhibition of human SF295 cells after 48 hrs by sulforhodamine B assay; type: functional; conditions: SF-295, 48 h; in short: as §1
OVCAR-3 = assay: Growth inhibition of human OVCAR3 cells after 48 hrs by sulforhodamine B assay; type: functional; conditions: OVCAR-3, 48 h; in short: as §1
A498 = assay: Growth inhibition of human A498 cells after 48 hrs by sulforhodamine B assay; type: functional; conditions: A498, 48 h; in short: as §1
HL-60(TB) = assay: Growth inhibition of human HL-60(TB) cells after 48 hrs by sulforhodamine B assay; type: functional; conditions: HL-60, 48 h
In short: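 NCI 60 human cancer cell line panel, tested at the National Cancer Institute. Continuous 48 h drug exposure, with proliferation read by sulforhodamine B staining. Dose–response curves gave GI50 (concentration inhibiting growth by 50%), TGI (total growth inhibition) and LC50.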

SNB-75 = assay: Growth inhibition of human SNB75 cells after 48 hrs by sulforhodamine B assay; type: functional; conditions: SNB-75, 48 h; in short: as §3
B16 = assay: Cytotoxicity against mouse B16 cells by MTT assay; type: functional, cell-based
RXF 393 = assay: Growth inhibition of human RXF393 cells after 48 hrs by sulforhodamine B assay; type: functional; conditions: RXF 393, 48 h; in short: as §1
SK-MEL-2 = assay: Growth inhibition of human SK-MEL-2 cells after 48 hrs by sulforhodamine B assay; type: functional; conditions: SK-MEL-2, 48 h; in short: as §1
UACC-257 = assay: Growth inhibition of human UACC257 cells after 48 hrs by sulforhodamine B assay; type: functional; conditions: UACC-257, 48 h; in short: as §3
CCRF-CEM = assay: Growth inhibition of human CCRF-CEM cells after 48 hrs by sulforhodamine B assay; type: functional; in short: as §1
MCF7 = assay: Growth inhibition of human MCF7 cells after 48 hrs by sulforhodamine B assay; type: functional; conditions: MCF7, 48 h; in short: as §1
OVCAR-8 = assay: Growth inhibition of human OVCAR8 cells after 48 hrs by sulforhodamine B assay; type: functional; conditions: OVCAR-8, 48 h; in short: as §1
HCT-116 = assay: Growth inhibition of human HCT116 cells after 48 hrs by sulforhodamine B assay; type: functional; conditions: HCT-116, 48 h; in short: as §1
Malme-3M = assay: Growth inhibition of human MALME-3M cells after 48 hrs by sulforhodamine B assay; type: functional; conditions: read-out: pTGI; in short: as §1
Mus musculus [5] = assay: Toxicity in DBA2 mouse assessed as change in hematocrit at 75 mg/kg, ip QD administered on alternate days for 17 days measured on day 23 relative to control; type: organism-based; set-up: dose 75 mg/kg, route intraperitoneal; conditions: in vivo, 408 h; in short: as §2
[6] = Growth inhibition of human NCI-ADR-RES cells after 48 hrs by sulforhodamine B assay; type: functional; in short: as §1

COc1ccc(/C=C(/C(C)=O)c2cc(OC)c(OC)c(OC)c2)cc1O
GI50 (OVCAR-5): 4270 nM
TGI (OVCAR-5; read-out: pTGI): > 100000 nM
GI50 (OVCAR-4): 933 nM
TGI (OVCAR-4; read-out: pTGI): > 100000 nM
Activity (Mus musculus [1]): Non-toxic
GI50 (T47D): 100000 nM
TGI (T47D; read-out: pTGI): > 100000 nM
Ratio [2]: 10
GI50 (COLO 205): 10700 nM
TGI (COLO 205; read-out: pTGI (converted)): 37200 nM
GI50 (SF-539): 302 nM
TGI (SF-539; read-out: pTGI): > 100000 nM
GI50 (HT-29): 3630 nM
TGI (HT-29; read-out: pTGI (converted)): 15500 nM
GI50 (786-0): 562 nM
TGI (786-0; read-out: pTGI (converted)): 44700 nM
GI50 (SK-MEL-28): 100000 nM
TGI (SK-MEL-28; read-out: pTGI): > 100000 nM
GI50 (MDA-MB-435): 25.7 nM
TGI (MDA-MB-435; read-out: pTGI (converted)): 75.9 nM
Activity (Mus musculus [3]): Non-toxic
GI50 (TK-10): 18200 nM
TGI (TK-10; read-out: pTGI): > 100000 nM
GI50 (M14): 209 nM
TGI (M14; read-out: pTGI): > 100000 nM
GI50 (IGROV-1): 316 nM
TGI (IGROV-1; read-out: pTGI): > 100000 nM
solubility [4]: 456 µM (≈ 163 µg/mL)
GI50 (HOP-62): 589 nM
TGI (HOP-62; read-out: pTGI): > 100000 nM
GI50 (A549): 468 nM
TGI (A549; read-out: pTGI): > 100000 nM
GI50 (SF-295): 263 nM
TGI (SF-295; read-out: pTGI (converted)): 1050 nM
GI50 (OVCAR-3): 95.5 nM
TGI (OVCAR-3; read-out: pTGI (converted)): 355 nM
GI50 (A498): 67.6 nM
TGI (A498; read-out: pTGI (converted)): 550 nM
GI50 (HL-60(TB)): 37.1 nM
GI50 (SNB-75): 257 nM
TGI (SNB-75; read-out: pTGI): > 100000 nM
IC50 (B16): 3500 nM
GI50 (RXF 393): 219 nM
GI50 (SK-MEL-2): 513 nM
TGI (SK-MEL-2; read-out: pTGI): > 100000 nM
GI50 (UACC-257): 186 nM
TGI (UACC-257; read-out: pTGI): > 100000 nM
GI50 (CCRF-CEM): 398 nM
TGI (CCRF-CEM; read-out: pTGI): > 100000 nM
GI50 (MCF7): 195 nM
TGI (MCF7; read-out: pTGI): > 100000 nM
GI50 (OVCAR-8): 372 nM
TGI (OVCAR-8; read-out: pTGI): > 100000 nM
GI50 (HCT-116): 331 nM
TGI (HCT-116; read-out: pTGI): > 100000 nM
TGI (Malme-3M): > 100000 nM
Activity (Mus musculus [5]): Non-toxic
GI50 [6]: 110 nM

From ChEMBL document CHEMBL1765023, “Acetyl analogs of combretastatin A-4: synthesis and biological studies” (Bioorg Med Chem, 2011)
